Assay outcomes deposited in PubChem BioAssay by several laboratories.
HMGR II inh: inhibitors of class II HMG-CoA reductase from Enterococcus faecalis. hit rate 0.41% among 190,000. inhibition, % at 10 µM. purified E. faecalis HMGR, NADPH absorbance 340 nm kinetic. AID 1066;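 active = inhibition above a set limit, the median over all tested compounds plus 3 SD, cut at about 9.5% in these data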;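 also: enzyme runs in reverse so mevalonate oxidation gives rising NADPH absorbance; 0% = complete reaction with DMSO and 100% = background rate lacking mevalonate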
Tb hexokinase: T. brucei hexokinase 1 inhibition. hit rate 0.11% among 220,000. recombinant TbHK1, G6PDH-coupled NADH A340. AID 1430. inhibition, % at 10 µM;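 active = inhibition of 50% or more in the single-dose primary screen; inactive = inhibition below 50%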
EP2 mod: EP2 receptor (human) modulation | P43116 | EP2-expressing cells, cAMP HTRF FRET, PGE2 co-stimulation | induction, % at 25 µM | hit rate 0.83% among 260,000;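 active = compounds whose cAMP rise, as percent of the full-agonist control response, exceeds 60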;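 also: rat C6 glioma line stably carrying human EP2 under a CMV promoter; the protocol text gives 20 µM as final concentration; 100% = response of wells given 1 µM PGE2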
Target sequence (P43116 whole entry, looked up): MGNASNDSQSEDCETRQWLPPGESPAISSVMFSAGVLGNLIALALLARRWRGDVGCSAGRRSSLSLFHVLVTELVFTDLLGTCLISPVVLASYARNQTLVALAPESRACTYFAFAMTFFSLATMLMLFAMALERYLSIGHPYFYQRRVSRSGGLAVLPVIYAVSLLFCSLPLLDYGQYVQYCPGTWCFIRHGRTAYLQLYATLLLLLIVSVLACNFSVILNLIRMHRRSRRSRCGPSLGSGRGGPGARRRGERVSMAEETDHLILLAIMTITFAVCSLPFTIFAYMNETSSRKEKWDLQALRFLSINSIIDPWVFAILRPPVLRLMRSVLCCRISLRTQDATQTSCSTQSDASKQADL
MT stabilizer: microtubule stabilizers in HeLa cells; HeLa tubulin immunostaining HCS, 24 h; share of cells brighter than vehicle mean+2SD; % tubulin-high responders, % at 10 µM; hit rate 0.83% among 200,000; AID 2205;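 active = plate Z-score above 3 for both tubulin-high and condensed-nucleus cell shares, with cell loss under 80%, at 10 µM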;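 also: anti alpha tubulin signal scored within the nucleus-defined area of each cell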
PGE2 EP2 inh: EP2 receptor (human) inhibition | AID 1422 | C6 glioma cells expressing human EP2, cAMP TR-FRET; cells stimulated with saturating PGE2 | inhibition, % at 25 µM | P43116 | hit rate 0.52% among 260,000;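 active = percent inhibition above 40 after rounding to a whole number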;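 also: rat C6 glioma host cells with rolipram phosphodiesterase inhibitor present; the protocol text gives 20 µM as final concentration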
bCat nuc transl: alters nuclear translocation of beta-catenin in HeLa cells; immunofluorescence imaging; nuclear translocation activity, % at 5 µM; hit rate 0.3% among 190,000;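 active = nuclear translocation activity above 50% at 5 µM, with a well cell count of 50 or more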;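 also: per-cell ratio of nuclear to cytoplasmic median beta-catenin stain intensity; plate controls were DMSO negative control for no effect and GSK-3 inhibitor IX positive control for full effect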
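Technique: fluorescence imaging of beta-catenin antibody stain plus DAPI / Material: human HeLa cell line / Incubation: compound treatment 24 h, 37°C, 5% CO2 / Read-out basis: % activation of per-cell nuclear versus cytoplasmic median beta-catenin signal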
Active calls of the source: *; . = no result given; + = active, no number; ! = not confirmed by another sample. An excerpt weighted towards active compounds, which were near 2.4% of everything screened.

SMILES	HMGR II inh	Tb hexokinase	EP2 mod	MT stabilizer	PGE2 EP2 inh	bCat nuc transl
Cc1ccc2[nH]c(C)cc(=S)c2c1	-1	-10	75*!	23*	13	2
COC(c1ccccc1)c1nnc(CCC(=O)NCCC(C)C)o1 (stereo not given)	16*	-1	12	2	7	-1
CC(=O)[C@@]1(N=Nc2ccc(S(N)(=O)=O)cc2)CCOC1=O	.	.	-31	.	116*	.
Cc1cc(C)nc(N2CCC(CNC(=O)c3cc(C(C)(C)C)[nH]n3)CC2)n1	.	.	-55	.	.	.
O=C1NC(c2ccc3c(c2)OCO3)Oc2ccccc21 (stereo not given)	-5	4	16	2	11	-4
COc1cc(C(=O)N2CCCc3ccccc32)cc(OC)c1OC	-6	-3	8	39*	5	53*
CCOc1ccccc1NC(=O)CCN1C(=O)/C(=C/c2cccs2)SC1=S	.	.	-38	.	6	.
Cc1ccc(OC(C)C(=O)N=Nc2c(O)[nH]c3ccc([N+](=O)[O-])cc23)cc1 (stereo not given)	2	-31	-59	16*	9	-1
N#C/C(=C(/O)c1ccc([N+](=O)[O-])o1)c1nc2ccccc2[nH]1	.	-33	-43	.	17	1
Cn1c(=O)c2c(nc(NCCNc3nc4c(c(=O)n(C)c(=O)n4C)n3C)n2C)n(C)c1=O	.	.	20	.	45*	.
CCCc1[nH]nc2c1C(CCC)C(C#N)=C(N)O2 (stereo not given)	11*	0	7	4	-1	-6
Cc1cc(C)c2cc(CN(CCCN3CCCC3=O)S(=O)(=O)c3ccc(F)cc3)c(=O)[nH]c2c1	.	.	-19	.	13	.
O=C(COC(=O)c1ccccc1Nc1ccccc1)c1ccccc1	-5	0	23	3	6	-1
CCCCC[C@H](O)/C=C/[C@@H]1[C@@H](C/C=C\CCCC(=O)OC)[C@@H](O)C[C@H]1O	-5	-9	52	4	10	.
C#CCn1nc(C)n2c(cc3oc(C)cc32)c1=O	.	.	-7	.	5	.
Cc1cc(C(=O)Nc2sc3c(c2C#N)CCC3)no1	3	-15	-20	22	11	.
O=c1c2oc3ccccc3c2[nH]c(=S)n1-c1ccc(F)cc1	-1	-13	65*	1	15	-1
COc1ccc(C(=O)NC2CCN(CC(=O)Nc3cccc(C)c3)CC2)cc1OC	11*	5	-23	5	16	.
O=C(Nc1ccncc1)c1ccc2c(c1)C(=O)N(C1CCCCC1)C2=O	0	2	-10	1	46*	1
O=C(CN(C(=O)CNC(=O)c1cccs1)c1cccc(C(F)(F)F)c1)NC1CCCCC1	.	.	28	.	11	.
O=C(N=C1SCC(=O)N1c1ccccc1Cl)c1ccco1	2	-3	48	2	5	.
CCOC(=O)c1c(C)[nH]c(C(=O)N/N=C\c2ccccc2Cl)c1C	-7	-1	-23	23*	12	49
CC(C)(C)NS(=O)(=O)c1ccc(N2CCCC2=O)cc1	.	.	-6	.	8	.
CN1CCc2c(sc3c2C(=O)NC(c2ccc4c(c2)OCO4)N3)C1 (stereo not given)	.	.	.	.	41*	4
CC(C)(C)NC(=O)C(c1cccs1)N(Cc1cccs1)C(=O)c1ccc(CN2CCOCC2)o1 (stereo not given)	6	-3	5	3	11	1
SMILES	HMGR II inh	Tb hexokinase	EP2 mod	MT stabilizer	PGE2 EP2 inh	bCat nuc transl
CC(NCCC(c1ccccc1)c1ccccc1)c1ccccc1 (stereo not given)	19*	13	16	4	14	.
CC(=O)c1ccc(NC(=O)Nc2ccc3c(c2)N(C)C(=O)CS3)cc1	-4	-10	-26	1	79*	.
CCOc1cccc(C2C3=C(CCCC3=O)NC3=C2C(=O)CCC3)c1	.	.	-11	.	6	.
CC1(C)OC(=O)C(=Cc2ccc(-c3ccc(S(N)(=O)=O)cc3)o2)C(=O)O1	-5	-12	-88	3	43*	-4
COC(=O)c1ccccc1NC(=O)Cn1cnc2c(cnn2-c2ccccc2)c1=O	-1	4	-4	2	6	3
CCN1/C(=C/C(C)=C/c2sc3ccccc3[n+]2CC)Sc2ccccc21	1	4	-255	55	+	17
O=C(NCCO)/C(=C\c1cccc(Br)c1)NC(=O)c1ccco1	.	.	-6	.	10	.
CCNC(=S)N(Cc1cc2ccc(OC)cc2[nH]c1=O)C1CCCCC1	.	.	-45	.	17	.
COC(=O)c1cc(C(=O)N2CCN(c3ccccc3OC)CC2)cc([N+](=O)[O-])c1	-2	8	-16	27*	2	70*
Cc1nc(SCc2ccc(C(=O)O)cc2)nc2c1CCCC2	1	-5	61*!	2	6	0
CCCC(c1nnnn1C1CCCCC1)N(Cc1ccco1)Cc1cc2cc(CC)ccc2[nH]c1=O (stereo not given)	.	.	82*	.	8	.
COc1ccc([C@H]2CN(Cc3ccccc3)C[C@@H]2NC(=O)c2cccnc2)cc1OC	.	.	7	.	9	.
COc1ccc(S(=O)(=O)N2CCN(CC(=O)c3ccco3)CC2)cc1OC	.	.	1	.	9	.
COc1cc(C(=O)N/N=C/c2sccc2C)cc(OC)c1OC	-6	-49	-24	12*	3	85*
CC(C)Cn1c(=O)[nH]c(=O)c2c(C(F)(F)F)cc(-c3ccccc3)nc21	.	-19	66*	.	5	-1
COc1ccc(C(=O)NC(=S)Nc2ccc(S(=O)(=O)Nc3nccs3)cc2)cc1OC	.	.	-138	.	43*	.
CC1(C)N=C(N)N=C(N)N1c1cccc(OCc2cccc([N+](=O)[O-])c2)c1	.	.	10	.	47*	.
NCc1nc2cc3ccccc3cc2[nH]1	.	.	-29	.	15	.
CCN(CC)C(=O)N1CCCC(c2ncncc2S(C)(=O)=O)C1 (stereo not given)	.	.	4	.	.	.
CCc1nc2sc3c(=O)[nH]cnc3c2c2c1CSC(C)(C)C2	.	-10	49	.	9	2
Clc1ccc(C2=Nn3c(nnc3-c3n[nH]c4c3CCC4)SC2)cc1Cl	-2	3	23	19*	9	-1
COc1ccc(NC(=O)CSc2nc3c(cc2C#N)CN(C)CC3)cc1OC	.	.	-16	.	8	.
COc1cc(C2NC(=S)NC(C)=C2C(=O)Nc2cc(Cl)ccc2C)cc(OC)c1OC (stereo not given)	.	.	-6	.	13	.
Cc1cc(C)c2nc(C)cc(Nc3ccc(C(=O)N(C)C)cc3)c2c1	.	-31	-19	.	2	-2
CC(C)c1ccc(OCC(=O)Nc2ccc(OC(F)(F)F)cc2)cc1	-2	-7	13	4	12	0
CCOC(=O)c1[nH]c(C)c(C(=O)N2CCc3ccccc32)c1C	-2	5	19	29*	12	83*
Cc1ccc(-c2cc(N)c(=O)n(CC(=O)NC3CCCc4ccccc43)n2)o1 (stereo not given)	.	.	-41	.	0	.
COc1cc(C2C(C#N)=C(N)Oc3cc(O)ccc32)cc(OC)c1OC (stereo not given)	-5	1	-3	21*	5	.
